Experimental findings from ChEMBL document CHEMBL5252535, “Design of nucleotide-mimetic and non-nucleotide inhibitors of the translation initiation factor eIF4E: Synthesis, structural and functional characterisation” (Eur J Med Chem, 2016) are described below.

The subject of one test is MCF7. Description: Inhibition of protein synthesis in methionine-starved human MCF7 cells incubated for 24 hrs by scintillation counting based 35S-Met incorporation assay. Type of test: functional, cell-based.
The subject of test [1] is HeLa. Nature of the test: Inhibition of protein synthesis in methionine-starved human HeLa cells incubated for 24 hrs by scintillation counting based 35S-Met incorporation assay. The class given is functional, cell-based. The method, boiled down:
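HeLa cells seeded at 6 × 10^4 per well, grown 24 h to 70% confluency, treated 24 h; Met-starved 30 min in Met-free DMEM with fresh compound, then pulsed 30 min with 35S-Met. Cells washed, lysed, protein TCA-precipitated and scintillation counted; puromycin positive control; three independent occasions; IC50 derived.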

Test [2] concerns the target T1, Eukaryotic translation initiation factor 4E (Homo sapiens, UniProt P06730). Description: Inhibition of m7GDP fluorescent probe binding to recombinant eIF4E (unknown origin) assessed as dissociation constant by fluorescence polarization assay. A general note: Fluorescence polarisation rises when a labelled molecule tumbles more slowly, as on binding a larger partner.

In test [3] the target is T1, Eukaryotic translation initiation factor 4E. Nature of the test: Inhibition of P32-[alpha-GTP] cap radiolabelled RNA binding to recombinant eIF4E (unknown origin) assessed as decrease in cross linked RNA-eIF4E complex formation preincubated with UV radiation for 30 mins followed by RNase addition and measured after 30 mins by SDS-PAGE based autoradiographic analysis.

Test [4] deals with Reticulocyte. Description: Inhibition of cap dependent translation of renilla luciferase mRNA in pRHCVF RNA primed rabbit reticulocyte lysate at 100 uM incubated for 90 mins by […]. The class given is functional, subcellular. To be noted: Oryctolagus cuniculus. The procedure, abridged: (§1)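 Rabbit reticulocyte lysate primed with 20 ng capped pRHCVF RNA (20 μL), 30 °C for 90 min, then on ice. Renilla (cap-dependent) and firefly (HCV IRES) luciferase read; final DMSO ≤1%; inhibition relative to 1% DMSO control set at 100%; m7GTP positive control. Three independent experiments, Student's t-test, S.D.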

Test [5] relates to Reticulocyte. Description: Inhibition of HCV-IRES mediated cap-independent translation of firefly luciferase mRNA in rabbit reticulocyte lysate at 100 uM incubated for 90 mins by […]. Particulars: Oryctolagus cuniculus. Type of test: functional, subcellular. The method, boiled down: as §1
Test [6] deals with Reticulocyte. Nature of the test: Inhibition of HCV-IRES mediated cap-independent translation of firefly luciferase mRNA in rabbit reticulocyte lysate at 25 to 100 uM incubated for 90 mins by […]. The class given is functional, subcellular. Particulars: Oryctolagus cuniculus, dose 25-100 µM. The procedure, abridged: as §1
Test [7] has as its system HeLa. Description: Inhibition of cap dependent translation in human HeLa cells assessed as increase in sub-polysomal material at 50 to 100 uM incubated for 2 hrs by UV absorbance recording based assay. The class given is functional, cell-based. To be noted: dose 50-100 µM. The procedure, abridged:
(§2)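 HeLa cells seeded in 15-cm dishes, grown 24 h to 70% confluency, treated 2 h; cycloheximide (0.1 mg/mL) added, cells harvested on ice and lysed (300 mM NaCl, 15 mM MgCl2, 15 mM Tris pH 7.5, heparin, cycloheximide, 0.1% Triton X-100). Lysates run on 10–60% sucrose gradients, 38,000 rpm 2 h; 1 mL fractions with continuous UV absorbance; polysome vs subpolysome areas compared; puromycin positive control.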

Test [8] has as its system HeLa. Nature of the test: Inhibition of cap dependent translation in human HeLa cells assessed as decrease in amount of RNA incorporated in polysomes at 25 uM incubated for 2 hrs by UV absorbance recording based assay. The class given is functional, cell-based. The procedure, abridged: as §2
The test system of test [9] is HeLa. Description: Downregulation of cyclin D1 protein level in human HeLa cells at 50 to 100 uM incubated for 2 hrs by Western blot analysis. The class given is functional, cell-based. Particulars: dose 50-100 µM. The method, boiled down: (§3)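 HeLa cells treated 2 h; lysates probed by western blotting for c-myc and cyclin D1, actin as loading control.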
A general note: Immunoblotting shows a protein as a band on a membrane.

Test [10] relates to HeLa. Description: Downregulation of cMyc protein level in human HeLa cells at 50 to 100 uM incubated for 2 hrs by Western blot analysis. Type of test: functional, cell-based. Particulars: dose 50-100 µM. The procedure, abridged: as §3
Test [11] deals with Reticulocyte. Nature of the test: Inhibition of cap dependent translation of renilla luciferase mRNA in pRHCVF RNA primed rabbit reticulocyte lysate at 25 to 100 uM incubated for 90 mins by […]. The class given is functional, subcellular. Particulars: Oryctolagus cuniculus, dose 25-100 µM. The procedure, abridged: as §1

The source made the active and inactive calls. The rule behind the calls is not given here.

T1 sequence (P06730 whole entry): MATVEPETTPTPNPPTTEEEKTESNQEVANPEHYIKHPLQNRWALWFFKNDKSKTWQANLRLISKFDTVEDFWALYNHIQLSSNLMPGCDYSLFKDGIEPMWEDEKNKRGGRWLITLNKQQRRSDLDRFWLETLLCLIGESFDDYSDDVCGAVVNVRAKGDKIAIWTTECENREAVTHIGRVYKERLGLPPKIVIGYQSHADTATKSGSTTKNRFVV

On to `C[n+]1cn([C@@H]2O[C@H](COP(=O)(O)O)[C@@H](O)[C@H]2O)c2nc(N)[nH]c(=O)c21`, for which the inhibition result in the test with MCF7 and in the test with HeLa [1] was “inactive” in each case.
The term Kd denotes the free concentration of one partner at which half of the binding sites on the other are occupied at equilibrium, for simple one-to-one binding. What is called IC50 is the concentration that inhibits the measured activity by half. In the case of `Nc1nc2c(c(=O)[nH]1)[n+](Cc1ccccc1)cn2[C@@H]1O[C@H](CNS(=O)(=O)C(F)(F)F)[C@@H](O)[C@H]1O`, the Kd in [2] amounted to 56.5 µM. In addition, the IC50 in [3] was found to be 12.6 µM. Moreover, in the test on Reticulocyte [4], the inhibition result was “Active”. In addition, the inhibition entry in the test on MCF7, with HeLa [1] and in the test on Reticulocyte [5] was “inactive” throughout.
Consider `C[n+]1cn([C@@H]2O[C@H](CNS(=O)(=O)c3ccc(C(=O)O)cc3)[C@@H](O)[C@H]2O)c2nc(N)[nH]c(=O)c21`, for which the inhibition result in the test with Reticulocyte [4] was “Active”. In addition, the inhibition entry in the test with MCF7, in the test with HeLa [1] and in the test with Reticulocyte [5] was “inactive” each time.
In the case of `C[n+]1cn([C@@H]2O[C@H](COP(=O)(O)OP(=O)(O)OP(=O)(O)O)[C@@H](O)[C@H]2O)c2nc(N)[nH]c(=O)c21`, the inhibition result in the test on MCF7 and in the test on HeLa [1] was “inactive” throughout.
As to `CC(C)CNC(=S)N(Cc1ccccc1)Cc1cc2cc3c(cc2[nH]c1=O)OCO3`, the inhibition entry in the test with Reticulocyte [6] was “inactive”. Moreover, the inhibition result in the test on HeLa [7], in the test on HeLa [8] and in the test with Reticulocyte [11] was “Active” throughout. For the same compound, the dissociation constant (Kd) in [2] amounted to 57.8 µM. Further, the outcome in the test with HeLa [9] and in the test with HeLa [10] was Active.
